Experimental data taken from ChEMBL document CHEMBL4765448, “Multiple biological active 4-aminopyrazoles containing trifluoromethyl and their 4-nitroso-precursors: Synthesis and evaluation” (Eur J Med Chem, 2020).
≈ marks a conversion by molar mass, not a printed value. Calls of active or inactive are those of the source. The calls are words filed in the database; no cut-off is given here.

Key:
[1] = system: Staphylococcus aureus; test: Antibacterial activity against methicillin resistant Staphylococcus aureus; type: functional
[2] = system: Rattus norvegicus; test: Antiinflammatory activity in rat model of carrageenan-induced paw edema assessed as inhibition of hind paw swelling at 15 mg/kg, ip measured after 5 hrs; type: functional, organism-based
[3] = system: Epidermophyton floccosum; test: Antifungal activity against Epidermophyton floccosum; type: functional
[4] = system: Staphylococcus aureus; test: Antibacterial activity against Staphylococcus aureus; type: functional
[5] = system: Pseudomonas aeruginosa; test: Antibacterial activity against Pseudomonas aeruginosa; type: functional
[6] = system: Escherichia coli; test: Antibacterial activity against Escherichia coli; type: functional
[7] = system: Neisseria gonorrhoeae; test: Antibacterial activity against Neisseria gonorrhoeae; type: functional
[8] = system: Proteus vulgaris; test: Antibacterial activity against Proteus vulgaris; type: functional
[9] = system: Candida albicans; test: Antifungal activity against Candida albicans; type: functional
[10] = system: Streptococcus pyogenes; test: Antibacterial activity against Streptococcus pyogenes; type: functional
[11] = system: Trichophyton tonsurans; test: Antifungal activity against Trichophyton tonsurans; type: functional
[12] = system: Shigella flexneri; test: Antibacterial activity against Shigella flexneri; type: functional
[13] = system: Microsporum canis; test: Antifungal activity against Microsporum canis; type: functional
[14] = system: Citrobacter braakii; test: Antibacterial activity against Citrobacter braakii; type: functional
[15] = system: Mycobacterium tuberculosis; test: Antitubercular activity against Mycobacterium tuberculosis H37Rv; type: functional
Summary of the method: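 Mycobacterium tuberculosis strain H37Rv; minimum inhibitory concentration (MIC) taken as the lowest level needed to inhibit bacterial growth; isoniazid and pyrazinamide served as reference drugs.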

[16] = system: Serratia marcescens; test: Antibacterial activity against Serratia marcescens; type: functional
[17] = system: Klebsiella pneumoniae; test: Antibacterial activity against Klebsiella pneumoniae; type: functional
[18] = system: Trichophyton rubrum; test: Antifungal activity against Trichophyton rubrum; type: functional
[19] = Antioxidant activity assessed as trolox equivalent of ABTS radical scavenging activity measured after 1 hr by UV-vis spectrophotometric method; type: functional
Summary of the method: (§1)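 ABTS cation-radical decolorization was read spectrophotometrically as the fall in absorbance after 1 h. Trolox was the reference. TEAC was taken as the ratio of concentration-response slopes, test/Trolox, and IC50 was also derived. Data are mean ± SEM, n = 3.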

[20] = system: Trichophyton interdigitale; test: Antifungal activity against Trichophyton mentagrophytes var. interdigitale; type: functional
[21] = system: Nannizzia gypsea; test: Antifungal activity against Trichophyton gypseum; type: functional
[22] = Acute toxicity in mouse at 300 mg/kg, ip administered as single dose; type: organism-based; details: in vivo
Summary of the method: (§2)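 Mice, single intraperitoneal dose, following OECD Guideline for testing of chemicals; three mice per dose level; doses tested 10–300 mg/kg. Read-out is the number of survivors out of 3, used to estimate the expected LD50 range.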

[23] = system: Erythrocyte; test: Antioxidant activity in human erythrocytes assessed as protection against AAPH-induced hemolysis at 400 uM preincubated for 20 mins followed by AAPH addition and measured after 2 hrs by spectrophotometric method relative to control; type: functional; details: time 140 min, 2.333 h
Summary of the method: (§3)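 Erythrocyte hemolysis assay with AAPH as the free-radical initiator, testing 50 and 400 µM. Results are expressed as relative protection of membranes against oxidative damage, each the mean of two independent experiments.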

[24] = Antioxidant activity assessed as ABTS radical scavenging activity measured after 1 hr by UV-vis spectrophotometric method; type: functional; summary of the method: as §1
[25] = system: Erythrocyte; test: Antioxidant activity in human erythrocytes assessed as protection against AAPH-induced hemolysis at 50 uM preincubated for 20 mins followed by AAPH addition and measured after 2 hrs by spectrophotometric method relative to control; type: functional; details: time 140 min, 2.333 h; summary of the method: as §3
[26] = Acute toxicity in mouse at 150 mg/kg, ip administered as single dose; type: organism-based; details: in vivo; summary of the method: as §2
[27] = system: Rattus norvegicus; test: Analgesic activity in rat assessed as prolongation of latency period at 15 mg/kg, ip measured after 1 hr by hot-plate test relative to control; type: functional
Summary of the method: (§4)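 Hot-plate test in rats. Compounds were given by intraperitoneal injection. Latency was read at 1 h and, for some compounds, also at 2 h after dosing. Results are expressed as % prolongation of the latent period versus vehicle-treated control. Significance was given as p-values.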

[28] = system: Rattus norvegicus; test: Analgesic activity in rat assessed as prolongation of latency period at 15 mg/kg, ip measured after 2 hrs by hot-plate test relative to control; type: functional; summary of the method: as §4
[29] = Antioxidant activity assessed as AAPH scavenging activity by measuring residual fluorescence at 50 uM measured at 1 min interval for 30 mins by ORAC fluorescein assay relative to control; type: functional
Summary of the method: (§5)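 ORAC-FL assay with fluorescein as the probe and AAPH as the peroxyl radical generator. The loss of fluorescence over time was followed, and the result is given as % fluorescence restored at 10 and 50 µM. Each value is the mean of two independent experiments.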

[30] = Drug metabolism assessed as nitric oxide release in absence of rat plasma by Griess reagent based assay; type: cell-free
[31] = Antioxidant activity assessed as AAPH scavenging activity by measuring residual fluorescence at 10 uM measured at 1 min interval for 30 mins by ORAC fluorescein assay relative to control; type: functional; summary of the method: as §5
[32] = Acute toxicity in mouse at 75 mg/kg, ip administered as single dose; type: organism-based; details: in vivo; summary of the method: as §2
[33] = system: NHDF; test: Cytotoxicity against HDF cells; type: cell-based, Homo sapiens; details: Homo sapiens, NHDF; read-out: IC50
[34] = system: Rattus norvegicus; test: Antiinflammatory activity in rat model of carrageenan-induced paw edema assessed as inhibition of hind paw swelling at 15 mg/kg, ip measured after 3 hrs relative to control; type: functional
[35] = system: Rattus norvegicus; test: Antiinflammatory activity in rat model of carrageenan-induced paw edema assessed as inhibition of hind paw swelling at 15 mg/kg, ip measured after 1 hr relative to control; type: functional
[36] = system: Trichophyton violaceum; test: Antifungal activity against Trichophyton violaceum; type: functional
[37] = system: HeLa; test: Cytotoxicity against human HeLa cells; type: functional, cell-based
[38] = Selectivity index, ratio of IC50 for HDF cells to IC50 for human HeLa cells; type: toxicity; details: HDF cells versus HeLa cells, read-out: Ratio IC50

SMILES: O=Nc1c(C(F)(F)F)n[nH]c1-c1ccco1
- MIC [1]: 15.6 µg/mL (≈ 67.5 µM)
- Activity [2]: Active
- MIC [3]: 50 µg/mL (≈ 216 µM)
- MIC [4]: 31.2 µg/mL (≈ 135 µM)
- MIC [5]: > 500 µg/mL
- MIC [6]: 62.5 µg/mL (≈ 270 µM)
- MIC [7]: 15.6 µg/mL (≈ 67.5 µM)
- MIC [8]: 62.5 µg/mL (≈ 270 µM)
- MIC [9]: 25 µg/mL (≈ 108 µM)
- MIC [10]: 7.8 µg/mL (≈ 33.7 µM)
- MIC [11]: 50 µg/mL (≈ 216 µM)
- MIC [12]: 125 µg/mL (≈ 541 µM)
- MIC [13]: 12.5 µg/mL (≈ 54.1 µM)
- MIC [14]: 125 µg/mL (≈ 541 µM)
- MIC [15]: 6.2 µg/mL (≈ 26.8 µM)
- MIC [16]: 125 µg/mL (≈ 541 µM)
- MIC [17]: 125 µg/mL (≈ 541 µM)
- MIC [18]: 12.5 µg/mL (≈ 54.1 µM)
- Activity [19]: 0.02 equiv
- MIC [20]: 50 µg/mL (≈ 216 µM)
- MIC [21]: 25 µg/mL (≈ 108 µM)
- Activity [22]: Toxic

SMILES: Nc1c(C(F)(F)F)n[nH]c1-c1ccccc1
- fold change (FC) [23]: 0.02
- IC50 [24]: 14.1 µM
- fold change (FC) [25]: 1.1
- Activity [26]: Non-Toxic
- Activity [27]: 56.7%
- Activity [28]: 66.7%

SMILES: O=Nc1c(C(F)(F)F)n[nH]c1-c1cccs1
- MIC [1]: 62.5 µg/mL (≈ 253 µM)
- Activity [2]: Active
- MIC [3]: 50 µg/mL (≈ 202 µM)
- MIC [4]: 15.6 µg/mL (≈ 63.1 µM)
- MIC [5]: > 500 µg/mL
- fold change (FC) [23]: 1.12
- Activity [29]: -98.7%
- fold change (FC) [25]: 1.18
- MIC [6]: 250 µg/mL (≈ 1010 µM)
- Drug metabolism [30]: Metabolite not detected
- MIC [7]: 62.5 µg/mL (≈ 253 µM)
- MIC [8]: 31.2 µg/mL (≈ 126 µM)
- MIC [9]: 50 µg/mL (≈ 202 µM)
- MIC [10]: 7.8 µg/mL (≈ 31.6 µM)
- MIC [11]: 50 µg/mL (≈ 202 µM)
- Activity [31]: -56.2%
- MIC [12]: 500 µg/mL (≈ 2020 µM)
- MIC [13]: 25 µg/mL (≈ 101 µM)
- MIC [14]: 250 µg/mL (≈ 1010 µM)
- MIC [15]: 3.1 µg/mL (≈ 12.5 µM)
- Activity [32]: Toxic
- MIC [16]: 250 µg/mL (≈ 1010 µM)
- MIC [17]: 500 µg/mL (≈ 2020 µM)
- MIC [18]: 12.5 µg/mL (≈ 50.6 µM)
- Activity [19]: 0.02 equiv
- MIC [20]: 50 µg/mL (≈ 202 µM)
- MIC [21]: 50 µg/mL (≈ 202 µM)

SMILES: O=Nc1c(C(F)(F)F)n[nH]c1-c1ccccc1
- MIC [1]: 62.5 µg/mL (≈ 259 µM)
- Activity [2]: Active
- MIC [3]: > 200 µg/mL
- MIC [4]: 31.2 µg/mL (≈ 129 µM)
- MIC [5]: 125 µg/mL (≈ 518 µM)
- fold change (FC) [23]: 1.05
- Activity [29]: -119%
- fold change (FC) [25]: 0.99
- MIC [6]: 62.5 µg/mL (≈ 259 µM)
- MIC [7]: 62.5 µg/mL (≈ 259 µM)
- MIC [8]: 31.2 µg/mL (≈ 129 µM)
- MIC [9]: 100 µg/mL (≈ 415 µM)
- MIC [10]: 7.8 µg/mL (≈ 32.3 µM)
- MIC [11]: > 200 µg/mL
- IC50 [33]: 1.42 µM
- Activity [31]: -80.4%
- inhibition in vivo at 15 mg/kg [34]: 32%
- MIC [12]: 31.2 µg/mL (≈ 129 µM)
- MIC [13]: > 200 µg/mL
- MIC [14]: 62.5 µg/mL (≈ 259 µM)
- inhibition [35]: inactive
- Activity [27]: 51.7%
- MIC [36]: > 200 µg/mL
- MIC [15]: 0.36 µg/mL (≈ 1.49 µM)
- Activity [37]: Dose-dependent effect
- IC50 ([37]; Homo sapiens, HeLa, read-out: IC50): 1.86 µM
- MIC [16]: 62.5 µg/mL (≈ 259 µM)
- selectivity ratio [38]: 0.76
- MIC [17]: 62.5 µg/mL (≈ 259 µM)
- MIC [18]: > 200 µg/mL
- Activity [19]: inactive
- MIC [20]: > 200 µg/mL
- MIC [21]: > 200 µg/mL
